Test [1] deals with MGC-803. The experiment in a line: Cell cycle arrest in human MGC-803 cells assessed as accumulation at G1 phase at 0.5 uM after 48 hrs by propidium iodide staining-based flow cytometric analysis (reference value: 46.96 %). It is filed as functional. (In general: In flow cytometry, cells or beads pass a laser one at a time.)
For test [2], the system named is MGC-803. The experiment in a line: Induction of apoptosis in human MGC-803 cells assessed as necrotic cells at 2.5 uM measured after 24 hrs by Annexin-V/propidium iodide staining-based flow cytometric analysis (Rvb =6.05%).
The subject of test [3] is MGC-803. The experiment in a line: Cell cycle arrest in human MGC-803 cells assessed as accumulation at G2/M phase at 0.25 uM after 48 hrs by propidium iodide staining-based flow cytometric analysis (reference value: 7.94%). Type of test: functional.
Test [4] concerns MGC-803. The experiment in a line: Induction of apoptosis in human MGC-803 cells assessed as early apoptotic cells at 2.5 uM measured after 24 hrs by Annexin-V/propidium iodide staining-based flow cytometric analysis (Rvb =0.84%).
Test [5] deals with T-24. The experiment in a line: Cytotoxicity against human T-24 cells […] assessed as reduction in cell viability preincubated for 48 hrs and measured after 4 hrs by MTT assay. It is filed as functional, cell-based. For orientation: Formazan colour is commonly taken as a measure of viable cells.
Test [6] relates to MGC-803. Kind of test: Induction of apoptosis in human MGC-803 cells assessed as necrotic cells at 0.5 uM measured after 24 hrs by Annexin-V/propidium iodide staining-based flow cytometric analysis (Rvb =6.05%).
Test [7] deals with Calf thymus DNA. Kind of test: Binding affinity to calf thymus DNA assessed as hypochromism by measuring absorption spectra at 20 uM incubated for 5 mins by UV-Vis absorption spectrometry. Type of test: tissue-based. To be noted: Bos taurus. A digest of the protocol:
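Compound at 20 µM in Tris-HCl buffer, 25 °C, titrated with ct-DNA at [DNA]/[compound] 0 to 1.0 in steps of 0.1. Absorption spectra recorded at 295–360 nm after 5 min equilibration following each addition.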

Test [8] deals with MGC-803. Kind of test: Induction of DNA damage in human MGC-803 cells assessed as increase in p-p53 level at 2.5 uM measured after 24 hrs by Western blot analysis. It is filed as functional, cell-based. A digest of the protocol: (§1)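 MGC-803 cells (2×10^6) plated overnight, then treated for 24 h at 0.5, 1.0 or 2.5 µM (test agent) or 5.0 µM (comparator). Whole-cell lysates separated by SDS-PAGE, transferred to PVDF and probed with primary antibodies. AP-linked anti-rabbit IgG, ECL detection, β-actin loading control. Representative of three experiments.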

Test [9] relates to Calf thymus DNA. Kind of test: Binding affinity to calf thymus DNA assessed as quenching in emission band measured at 0.5:1 to 5:1 compound to EB ratio by ethidium bromide competitive displacement assay. To be noted: Bos taurus. A digest of the protocol: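 Competitive displacement using EB (10 µM) with ct-DNA (20 µM) in Tris-HCl, pH 7.4, 25 °C. Compound added stepwise from 10 to 100 µM; 5 min equilibration after each addition, then fluorescence emission recorded (slits 5 nm). Quenching constant from the Stern–Volmer equation.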

Test [10] concerns MGC-803. Kind of test: Induction of apoptosis in human MGC-803 cells assessed as cell shrinkage at 0.5 to 2.5 uM incubated for 24 hrs by Hoechst 33258 staining based analysis. Particulars: dose 0.5-2.5 µM. Type of test: functional. The procedure, abridged:
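MGC-803 cells treated in six-well plates, fixed in 4% paraformaldehyde for 10 min, washed, stained with Hoechst 33258 for 5 min, and examined for nuclear morphology by fluorescence microscopy.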

Test [11] relates to MGC-803. Kind of test: Induction of ROS generation in human MGC-803 cells assessed as intracellular ROS level at 0 to 2.5 uM after 24 hrs by DCFH-DA staining-based flow cytometric analysis. It is filed as functional, cell-based. To be noted: dose 0-2.5 µM. A digest of the protocol: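 MGC-803 cells treated at 0.5, 1.0 or 2.5 µM for 24 h, harvested, washed in cold PBS and loaded with DCFH-DA at 37 °C for 30 min in the dark. Washed three times in PBS; fluorescence read by flow cytometry. Representative of three experiments.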

Test [12] deals with MGC-803. The experiment in a line: Induction of apoptosis in human MGC-803 cells assessed as viable cells at 2.5 uM measured after 24 hrs by Annexin-V/propidium iodide staining-based flow cytometric analysis (Rvb =92.2 %). To be noted: MGC-803, 24 h.
The test system of test [13] is PC-3. Kind of test: Cytotoxicity against human PC-3 cells assessed as reduction in cell viability preincubated for 48 hrs and measured after 4 hrs by MTT assay. It is filed as functional, cell-based.
The subject of test [14] is MGC-803. Kind of test: Induction of DNA damage in human MGC-803 cells assessed as increase in gamma H2AX at 2.5 uM measured after 24 hrs by Western blot analysis. It is filed as functional, cell-based. The procedure, abridged: as §1
On the technique in general: A western blot detects proteins with antibodies after separation by electrophoresis.

The subject of test [15] is MGC-803. The experiment in a line: Induction of apoptosis in human MGC-803 cells assessed as increase in p21 protein expression upto 2.5 uM incubated for 24 hrs by Western blot analysis. Type of test: functional, cell-based. Particulars: dose microM <=2.5, time 24.0 hrs. The procedure, abridged:
(§2)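 MGC-803 cells (2×10^6) cultured overnight, then exposed 24 h to 0.5, 1.0 or 2.5 μM, or 5.0 μM for the reference agent. Lysates were resolved by SDS-PAGE, transferred to PVDF and probed with primary antibodies. Detection used AP-linked anti-rabbit IgG and ECL. β-actin served as loading control.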

In test [16] the test system is MGC-803. Kind of test: Induction of apoptosis in human MGC-803 cells assessed as increase in nuclear chromatin condensation at 0.5 to 2.5 uM incubated for 24 hrs by Hoechst 33258 staining based analysis. It is filed as functional, cell-based. Particulars: dose 0.5-2.5 µM. A digest of the protocol: (§3)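 Cells in six-well plates were treated for the indicated time, then fixed 10 min in 4% paraformaldehyde and washed twice in PBS. Nuclei were stained 5 min with Hoechst 33258, washed twice in PBS and examined by fluorescence microscopy.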

In test [17] the test system is MGC-803. Kind of test: Cell cycle arrest in human MGC-803 cells assessed as accumulation at G2/M phase at 0.125 uM after 48 hrs by propidium iodide staining-based flow cytometric analysis (reference value: 7.94%). Type of test: functional.
Test [18] has as its system MGC-803. The experiment in a line: Antitumor activity against human MGC-803 cells xenografted in BALB/C nude mouse assessed as tumor growth inhibition at 10 mg/kg, ip administered every 2 days and measured 3 times per week for 16 days. Type of test: functional. More on the design: scale not given: the % may be the effect or the level left. To be noted: time 16 day. The procedure, abridged:
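Male BALB/c nude mice, 6 weeks old, given 5×10^6 MGC-803 cells s.c. in the flank. When tumors reached about 80 mm3, mice were randomized (n = 6/group) and dosed i.p. every 2 days. Vehicle was 5% DMSO in saline. Drug solutions were 1.0 or 2.0 mg/mL (DMSO/saline). Tumor length and width plus body weight were measured three times weekly; volume = lw²/2. Mean ± SD.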

The test system of test [19] is MGC-803. The experiment in a line: Induction of DNA damage in human MGC-803 cells assessed as increase in p53 level at 2.5 uM measured after 24 hrs by Western blot analysis. Type of test: functional, cell-based. The procedure, abridged:
as §1

The subject of test [20] is MGC-803. The experiment in a line: Cell cycle arrest in human MGC-803 cells assessed as accumulation at G2/M phase at 0.5 uM after 48 hrs by propidium iodide staining-based flow cytometric analysis (reference value: 7.94%). It is filed as functional.
Test [21] has as its system MGC-803. Kind of test: Induction of apoptosis in human MGC-803 cells assessed as nuclear fragmentation incubated at 0.5 to 2.5 uM for 24 hrs by Hoechst 33258 staining based analysis. Particulars: dose 0.5-2.5 µM. Type of test: functional, cell-based. A digest of the protocol:
as §3

Test [22] concerns MGC-803. Kind of test: Induction of apoptosis in human MGC-803 cells assessed as decrease in Bcl-2 expression at 0.5 to 2.5 uM measured after 24 hrs by Western blot analysis. To be noted: dose 0.5-2.5 µM. Type of test: functional, cell-based. A digest of the protocol: as §1
For test [23], the system named is MGC-803. Kind of test: Induction of apoptosis in human MGC-803 cells assessed as increase in Bim expression at 0.5 to 2.5 uM measured after 24 hrs by Western blot analysis. It is filed as functional, cell-based. To be noted: dose 0.5-2.5 µM. The procedure, abridged:
as §2

The IC50 is the midpoint of a concentration-inhibition curve. As a reminder, the viability is a per cent measure of how many cells are alive, often set against a control.

The source made the active and inactive calls. No cut-off for these calls is given here.

For `NCCCCNc1nc(/C=C/c2ccc([N+](=O)[O-])cc2)nc2ccccc12`, the Activity is given as 1.44% in [1]; 1.27% in test [2]; 55.43% in [3]; 28% in [4]; 8.13% in test [6]; 18.16% in test [17]. Besides, the results for the Activity in test [18] and in test [20] were 35.9% and 72.67%, respectively. Also, the figures for the concentration for half-maximal inhibition (IC50) in [5] and in test [13] were 1.79 µM and 4.53 µM, respectively. Moreover, the result in test [7], in [8], in test [9], in test [10], in test [11] and in test [14] was Active. Also, the outcome in test [15], in test [16], in test [19], in test [21], in test [22] and in [23] was Active. Further, the viability at 2.5 µM in test [12] was determined as 14.8%.

Values taken from ChEMBL document CHEMBL4680124, “2-Styryl-4-aminoquinazoline derivatives as potent DNA-cleavage, p53-activation and in vivo effective anticancer agents” (Eur J Med Chem, 2020).
